High-throughput results deposited in PubChem BioAssay by several laboratories.
In the library only some 3.7% were active in any assay of this set; here they are far more common.
Myeloid diff 2: compounds promoting myeloid differentiation | actives 1% (n = 360,000) | ER-HoxA9 myeloid progenitors, lysozyme-GFP differentiation, flow cytometry | calls only at 10 µM | AID 624256;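 active = normalized GFP-positive differentiation at or above the plate's own cutoff, the solvent-only control mean plus 3 SD; inconclusive = no clear call, values can overlap the other calls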;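 note: cells exposed to compound for four days before flow analysis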
MC4R barr agon: activates human MC4R beta-arrestin recruitment; P32245; actives 0.98% (n = 360,000); activation, % at 8.9 µM; U2OS MC4R beta-arrestin complementation, luminescence; percent of melanotan II response, DMSO zero;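 active = activation above a per-plate cutoff, the mean activation of sample wells on that plate plus 3 SD, cut at about 8% in these data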
Target sequence (P32245 whole entry, looked up): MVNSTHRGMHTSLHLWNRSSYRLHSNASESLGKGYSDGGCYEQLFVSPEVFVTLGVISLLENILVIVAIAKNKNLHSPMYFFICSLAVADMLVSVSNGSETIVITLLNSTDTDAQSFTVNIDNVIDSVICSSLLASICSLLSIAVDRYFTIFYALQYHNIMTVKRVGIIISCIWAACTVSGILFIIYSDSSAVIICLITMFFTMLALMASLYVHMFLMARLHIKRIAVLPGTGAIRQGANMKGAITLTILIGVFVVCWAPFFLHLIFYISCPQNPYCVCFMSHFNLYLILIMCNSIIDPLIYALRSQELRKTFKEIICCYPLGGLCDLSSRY
EBI2 antag: EBI2 (human) antagonism | P32249 | EBI2 beta-arrestin recruitment, luminescence, 7a,25-OHC stimulated | inhibition, % at 5 µM | actives 0.81% (n = 360,000) | AID 651636; in the data active = inhibition above about 38%;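 note: enzyme fragment complementation signal reports receptor beta-arrestin coupling in cells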
MC4R antag cAMP: blocks human MC4R cAMP signaling. actives 0.48% (n = 360,000). P32245. inhibition, % at 6.5 µM. MC4R-expressing cells, MTII-stimulated cAMP, LANCE TR-FRET;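 active = inhibition above its plate's cutoff, the mean of tested wells on that plate plus 3 SD, cut at about 29% in these data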
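material = U2OS cells stably expressing human melanocortin 4 receptor (MC4R) | also added = Melanotan II challenge | dosing = single nominal compound dose of 6.5 µM | detection = TR-FRET with Eu-cAMP and labeled anti-cAMP, 671 nm | replication = singlicate | timing = compound 30 min, challenge 1 h, detection 1 h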
Granule exo inh: lytic granule exocytosis inhibition; TALL-104 LAMP-1 surface exposure, flow cytometry; cells stimulated with thapsigargin and PMA; inhibition, % at 10 µM; actives 0.66% (n = 360,000); AID 651702;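 active = inhibition above about 55%, limit read from the data; inconclusive = no clear call, values can overlap the other calls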
Numbers stand for hits; . = inactive; ? = inconclusive; / = not tested or not shown; + = active, no number; ! = not confirmed by another sample.

SMILES | Myeloid diff 2 | MC4R barr agon | EBI2 antag | MC4R antag cAMP | Granule exo inh
COCCCNC(=O)Cn1c(=O)n(CCCCCC(=O)NCc2ccc3c(c2)OCO3)c(=O)c2sccc21 | . | . | . | . | .
CCCCc1ccc(NC(=O)Nc2cnccn2)cc1 | + | . | . | . | .
Cc1ccc(C(=O)/C=C/c2ccc(-c3ccc(C)cc3)o2)cc1 | . | . | . | . | 72
COc1ccc(OC)c2cc3ccccc3cc12 | + | . | . | . | 104
N#C/C(=C\c1ccccn1)c1nc2ccccc2s1 | + | . | . | . | .
O=C1NC(Cc2c[nH]c3ccccc23)C(=O)N1Cc1ccc(CN2C(=O)NC(Cc3c[nH]c4ccccc34)C2=O)cc1 (stereo not drawn) | . | . | . | . | .
COc1ccc(NC(=O)c2cc(F)cc(F)c2)cc1Cl | . | . | . | . | .
Cc1ccc(-c2[nH]c(-c3ccccc3)nc2SCC(=O)NCC2CCCO2)cc1 (stereo not drawn) | . | . | . | . | .
CC/C(=N\NC(=S)Nc1cc(C)ccc1C)c1ccc(OC(F)F)cc1 | . | . | . | . | .
COc1ccc2oc(-c3ccc(C)c(NC(=O)CSc4ccc(Cl)cc4)c3)nc2c1 | + | . | . | . | .
COc1ccc(N2CCN(S(=O)(=O)CC34CCC(CC3=O)C4(C)C)CC2)cc1 (stereo not drawn) | . | . | . | . | .
CC(=O)Oc1ccc2c(c1)Oc1cc(OC(C)=O)ccc1C21OC(=O)c2ccccc21 | + | . | . | . | .
Cc1ccc(C(=O)CSc2nc(C)cc(SCc3nnc(-c4ccccc4)o3)n2)cc1 | . | . | . | . | .
O=C(CSc1nc(-c2ccc(Cl)cc2)cs1)Nc1cccc([N+](=O)[O-])c1 | . | . | . | . | 65
O=C(NC1CC1)C1CC(=O)N(c2cccc(Cl)c2)C1 (stereo not drawn) | + | . | . | . | .
COc1ccc(-c2cc(-c3ccc(OC)cc3)c(C#N)c(SC)n2)cc1 | . | . | . | . | .
CC(=O)c1c(O)cc(O)cc1O | . | . | . | . | .
COc1ccc(NS(=O)(=O)c2cccc(C(=O)O)c2)cc1 | . | . | . | . | .
O=C(CSc1nnnn1-c1ccc(F)cc1)NCc1cccs1 | . | . | . | . | .
N#C/C(=C/c1ccc(-c2ccc(S(N)(=O)=O)cc2)o1)c1nc2ccccc2s1 | + | . | . | . | .
Cc1ccc(N2CC(C(=O)NC3CC3)CC2=O)cc1Cl (stereo not drawn) | . | . | . | . | .
CC1(C)Cc2ccccc2C2=NNC(=O)C2=N1 | + | . | . | . | .
N#Cc1ccc(OCC(=O)Nc2nc(-c3cccnc3)cs2)cc1 | . | 9.1 | . | . | .
Cc1cc(NCCCN2CCOCC2)n2nc(C)c(-c3ccccc3)c2n1 | + | . | . | . | .
O=C(Nc1ccncc1)c1cc(-c2cccc(Br)c2)nc2ccccc12 | . | 21.6 | . | . | .
SMILES | Myeloid diff 2 | MC4R barr agon | EBI2 antag | MC4R antag cAMP | Granule exo inh
Cc1ccccc1C(=O)N(C)[C@H]1C[C@H]2c3[nH]c4ccccc4c3CCN2C[C@H]1[C@H](C)O | . | / | . | / | .
O=C(COC(=O)COc1ccc(Br)cc1)NC1CCCC1 | . | . | . | . | .
CCn1nnc(NC(=O)c2ccco2)n1 | . | . | . | . | .
COc1ccc(C(=O)C2CCCN(C(=O)c3c4c(nn3C)CCCC4)C2)cc1F (stereo not drawn) | + | . | . | . | .
COc1ccc2c(CC(=O)N3CCN(S(=O)(=O)c4ccc(F)cc4)CC3)coc2c1 | + | . | . | . | .
O=C1c2ccccc2-c2nnc(-c3ccc(F)cc3)cc21 | . | . | 48 | . | .
CCOC(=O)[C@@H]1[C@H]2COc3ccc(Br)cc3[C@H]2N2C(=O)N(c3ccc(F)cc3)C(=O)[C@@]12C | . | . | . | . | .
C#CCOCCOCCOCCNc1nc(N2CCN(C(=O)[C@H]([C@@H](C)CC)n3cc(CCCCN)nn3)CC2)nc(N2CCN(C(=O)[C@H](CCCCN)n3cc(CC(C)O)nn3)CC2)n1 (stereo partly drawn) | + | . | . | . | .
COc1ccc(CN2CCC2(C)C(=O)NCc2ccc3c(c2)OCO3)c2ccccc12 (stereo not drawn) | . | . | . | . | .
Cn1c(=O)c(-c2cc(=O)[nH][nH]2)c(O)c2ccccc21 | . | . | . | . | .
CNc1sc(C(=O)c2cccs2)c(N)c1-c1nc2ccccc2s1 | . | . | . | . | 65
O=[N+]([O-])c1ccc(N/N=C/c2ccc(O)c(O)c2O)c(S(=O)(=O)N2CCOCC2)c1 | . | . | . | . | .
CCOc1ccc(S(=O)(=O)N(CC(=O)N/N=C/c2ccc(-c3ccc([N+](=O)[O-])cc3)o2)c2ccccc2)cc1 | + | . | . | . | .
Cc1cccc[n+]1CC(=O)/C=C1\N(C)c2ccccc2C1(C)C | . | . | . | . | .
COc1ccccc1NC(=O)N(C)C[C@H]1Oc2ncc(Br)cc2C(=O)N([C@H](C)CO)C[C@H]1C | . | . | . | . | .
O=C1c2ccccc2NC(c2cccc([N+](=O)[O-])c2)N1CCc1ccccc1 (stereo not drawn) | . | . | . | . | 76
COc1ccc(CCC(=O)NC2CCC(C)CC2)cc1 (stereo not drawn) | + | . | . | . | .
O=C(CCN1CCCCC1)c1ccccc1 | . | . | . | . | .
COc1ccccc1Cn1[nH]nnc1=S | . | . | . | . | .
CN(c1ccc(C(=O)Nc2ccc3c(c2)OCCO3)cc1)S(C)(=O)=O | + | . | . | . | .
COc1ccc(-c2nnc3sc(COc4ccc(C)cc4)nn23)cc1 | . | . | . | 29 | .
C/C=C(\C)C(=O)OC1[C@H](OC(C)=O)C2(CO)C(CC1(C)C)C1=CCC3C4(C)CCC(O[C@@H]5O[C@H](C(=O)O)[C@@H](O[C@@H]6O[C@H](CO)[C@@H](O)[C@H](O)[C@H]6O)[C@H](O)[C@H]5O[C@H]5O[C@H](CO)[C@@H](O)[C@H](O)[C@H]5O)[C@](C)(CO)C4CCC3(C)[C@]1(C)C[C@H]2O (stereo partly drawn) | . | . | . | 95 | 71
COc1cccc(OCc2cc(C(=O)NC3CCOCC3)no2)c1 | + | . | . | . | .
Cc1ccc(S(=O)(=O)N(C(=O)c2ccncc2)c2ccc(OC(=O)c3ccncc3)c3ccccc23)c(C)c1 | . | . | . | . | 100
OC(CN1CCOCC1)(c1ccccc1)c1ccccn1 (stereo not drawn) | . | . | . | . | .
SMILES | Myeloid diff 2 | MC4R barr agon | EBI2 antag | MC4R antag cAMP | Granule exo inh
COc1ccc(C(=O)Cc2cc(OC)c(OC)cc2[N+](=O)[O-])cc1 | . | . | . | . | .
CN(Cc1cnc2nc(N)nc(N)c2n1)c1ccc(C(=O)N[C@@H](CCC(=O)O)C(=O)O)cc1 | +! | . | . | . | .
O=C(CN1C(=O)c2ccc([N+](=O)[O-])cc2C1=O)NCC1CCCO1 (stereo not drawn) | . | . | . | . | .
C#CCOCCOCCOCCNc1nc(N2CCN(C(=O)CCCCCCCCCCNC(=O)Cn3cc(C[C@@H](C)O)nn3)CC2)nc(N2CCN(C(=O)CCCCCCCCCCNC(=O)[C@@H](CCSC)n3cc(CCO)nn3)CC2)n1 | + | . | . | . | .
O=C1c2ccccc2NC(c2ccco2)N1/N=C/c1ccco1 (stereo not drawn) | . | . | . | . | .
CCN(Cc1cnn(C)c1)C(=O)c1ccc2nc(Cc3cccc(Cl)c3)oc2c1 | . | . | . | . | .
O=C(c1cccc(Br)c1)c1cn(-c2ccccc2)nc1C(=O)c1ccccc1 | . | . | . | . | .
N/C(=N\OC(=O)/C=C/c1ccccc1)c1ccccc1 | . | . | . | . | .
COc1cc(OC)cc(-c2nnc(SCC(=O)N(Cc3ccccc3)C(C)(C)C)o2)c1 | + | . | . | . | .
